By IC50 is commonly meant the point on the concentration scale where inhibition reaches its midpoint. The term IC90 denotes the concentration needed for an effect of 90%.

For assay [1], the system named is HFF. Kind of assay: Antiviral activity was determined by the HCMV plaque assay using HFF cells. The class given is functional, cell-based. The settings on record: Homo sapiens. The method in brief:
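HCMV Towne strain (plaque-purified isolate Po) on HFF monolayers grown in MEM with Earle's salts and 10% FBS. Inoculum held approximately 50 PFU. Compounds were dissolved in the overlay medium and plaques counted. IC50 came from linear regression of percent inhibition against log concentration. Ganciclovir was the positive control.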

Assay [2] relates to KB. Kind of assay: Antiviral activity was estimated by HSV-1 ELISA method. It is filed as functional, cell-based. The settings on record: Homo sapiens. The method in brief: (§1)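 HSV-1 S-148 strain was assayed by enzyme immunoassay (ELISA) in quadruplicate wells. The reported value is the average IC50, taken from linear regression of percent inhibition against log drug concentration. Acyclovir served as the positive control, and sets were rejected if it deviated more than 1.5 standard deviations from its mean.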

Assay [3] deals with KB. Put plainly: Cytotoxicity in KB cells. The settings on record: Homo sapiens. The class given is functional, cell-based. The method in brief: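 KB cells grown in MEM with Hank's salts and 5% FBS. Growth was measured spectrophotometrically by crystal violet staining 2 days after drug treatment, in quadruplicate wells. IC50 was taken from linear regression of percent inhibition against log concentration. 2-Acetylpyridine thiosemicarbazone was the positive control.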

Assay [4] concerns HFF. Put plainly: Cytotoxicity in HFF cells was estimated by the visual scoring of cells not affected by virus infection in the plaque reduction assay. The settings on record: Homo sapiens.
The test system of assay [5] is L1210. Put plainly: The in vitro cytotoxicity against L1210 cells was evaluated. The class given is functional, cell-based. The conditions noted are these: Mus musculus. The method in brief:
(§2)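 L1210 cells were grown in static suspension in Fischer's medium with 10% heat-inactivated horse serum. Cells were counted at 0, 48 and 96 h across a range of compound concentrations. Growth rate is the ratio of control to treated population-doubling time; the 48–96 h rate was used if growth slowed. IC50 is the concentration giving 50% of control growth rate; highest concentration tested was 100 μM.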

In assay [6] the test system is KB. Put plainly: Antiviral activity was estimated by HSV-1 ELISA method (data of single experiment). The class given is functional, cell-based. The settings on record: Homo sapiens. Put shortly:
as §1

Assay [7] deals with L1210. Put plainly: cytotoxicity in L1210 cell culture(cell proliferation inhibited by 50%). It is filed as functional, cell-based. The conditions noted are these: Mus musculus. Put shortly:
as §2

Assay [8] concerns KB. Kind of assay: Antiviral activity was estimated by HSV-1 ELISA method. The class given is functional, cell-based. The conditions noted are these: Homo sapiens. The method in brief: as §1
Assay [9] has as its system L1210. Put plainly: Cytotoxicity in L1210 cell culture(cell proliferation inhibited by 50%). It is filed as functional, cell-based. The settings on record: Mus musculus. Put shortly: as §2
Assay [10] relates to HFF. Kind of assay: Antiviral activity was estimated by the HCMV yield reduction experiments. The class given is functional. The settings on record: Homo sapiens. The method in brief: (§3)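 HCMV Towne strain yield reduction assay. Results are given as IC90, derived by linear regression of percent inhibition against log drug concentration. Ganciclovir was the positive control.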

For assay [11], the system named is HFF. Put plainly: Antiviral activity was estimated by the HCMV yield reduction experiments. The conditions noted are these: Homo sapiens. It is filed as functional. The method in brief:
as §3

In the case of `Nc1nnc(O)c2c1ccn2C1CCC(CO)O1` (stereo unspecified), the IC50 in the assay with HFF [1], in the assay with KB [2], with KB [3], in the assay on HFF [4] and in the assay on L1210 [5] was above 100 µM throughout.

`Nc1nnc(O)c2c1ccn2COC(CO)CO`: the 50% inhibitory concentration (IC50) in the assay on HFF [1], with KB [3], in the assay with KB [6], with HFF [4] and with L1210 [7] was above 100 µM each time.

In the case of `Nc1nnc(O)c2c1c(Br)cn2COC(CO)CO`, the IC50 in the assay with HFF [1], in the assay on KB [8], in the assay on KB [3], with L1210 [9] and with HFF [4] was above 100 µM each time.

Consider `Nc1nnc(O)c2c1ccn2[C@@H]1O[C@H](CO)[C@@H](O)[C@H]1O`, for which the IC50 was 90 µM in the assay on KB [2] and above 100 µM in the assay with HFF [4].

As to `Nc1n[nH]c(=O)c2c1c(Br)cn2[C@@H]1O[C@H](CO)[C@@H](O)[C@@H]1O`, the IC90 with HFF [10] was 6.3 µM. Further, the half-inhibitory concentration (IC50) was 2.7 µM in the assay with HFF [1]; 20 µM in the assay with KB [2]; 15 µM in the assay with KB [3]; 32 µM in the assay with HFF [4]; 18 µM in the assay with L1210 [5].

Consider `Nc1nnc(O)c2c1ccn2[C@@H]1O[C@H](CO)[C@@H](O)[C@@H]1O`, for which the IC50 in the assay with HFF [1] was above 100 µM; in the assay on KB [2], 90 µM; with HFF [4], above 100 µM; in the assay on L1210 [5], 100 µM.

Regarding `Nc1n[nH]c(=O)c2c1c(Br)cn2[C@@H]1O[C@H](CO)[C@@H](O)[C@H]1O`, the 90% effect concentration (IC90) in the assay with HFF [10] was 0.04 µM. In addition, the half-inhibitory concentration (IC50) in the assay with HFF [1] was 0.1 µM; with KB [2], 2 µM.

For `Nc1n[nH]c(=O)c2c1ccn2[C@H]1C[C@H](O)[C@@H](CO)O1`, the IC50 was above 100 µM in the assay on HFF [1]; 128 µM in the assay with KB [2]; above 100 µM in the assay on KB [3]; above 100 µM with L1210 [9]; above 100 µM in the assay with HFF [4].

For `Nc1nnc(O)c2c1c(Br)cn2C1CCC(CO)O1` (stereo unspecified), the IC90 with HFF [10] is 10 µM. In addition, the 50% inhibitory concentration (IC50) in the assay with HFF [1] is 12 µM; with KB [2] it was 27 µM; in the assay on KB [3], 10 µM; with HFF [4], 32 µM; in the assay on L1210 [5] it was 38 µM.

As to `Nc1nnc(O)c2c1c(I)cn2C1O[C@H](CO)[C@@H](O)[C@H]1O` (stereo partly specified), in the assay on HFF [10], the concentration for an effect of 90% (IC90) was 0.02 µM. The half-maximal inhibitory concentration (IC50) was 0.4 µM with HFF [1], 4.5 µM with KB [2] and 0.02 µM in the assay with L1210 [5].

For `Nc1nnc(O)c2c1c(Cl)cn2C1O[C@H](CO)[C@@H](O)[C@H]1O` (stereo partly specified), the IC90 in the assay with HFF [10] is 0.7 µM. Also, the results for the IC50 in the assay with HFF [1] and with KB [2] were 0.2 µM and 6.8 µM, respectively.

Turning to `Nc1nc2c(ncn2COC(CO)CO)c(=O)[nH]1` [GANCICLOVIR], in the assay on HFF [11], the IC90 is 1.8 µM. Moreover, the values for the IC50 in the assay on HFF [1] and with KB [6] were 7.7 µM and 3.5 µM, respectively.

The values are drawn from ChEMBL document CHEMBL1129959, “Synthesis and antiproliferative and antiviral activity of carbohydrate-modified pyrrolo[2,3-d]pyridazin-7-one nucleosides” (J Med Chem, 1997).
